Assay results reported in article PMC7745752 (The Journal of General Physiology, 2020).
Substitutions are numbered along the chain they refer to.

Assays:
TRPV3 E631A = molecular target: T1, TRPV3 E631A (Mus musculus, UniProt Q8K424, E631A); test: whole-cell voltage-clamp recording in transfected HEK293 cells; format: cell-based; conditions: n = 3
T1 sequence (Q8K424 1-791 E631A): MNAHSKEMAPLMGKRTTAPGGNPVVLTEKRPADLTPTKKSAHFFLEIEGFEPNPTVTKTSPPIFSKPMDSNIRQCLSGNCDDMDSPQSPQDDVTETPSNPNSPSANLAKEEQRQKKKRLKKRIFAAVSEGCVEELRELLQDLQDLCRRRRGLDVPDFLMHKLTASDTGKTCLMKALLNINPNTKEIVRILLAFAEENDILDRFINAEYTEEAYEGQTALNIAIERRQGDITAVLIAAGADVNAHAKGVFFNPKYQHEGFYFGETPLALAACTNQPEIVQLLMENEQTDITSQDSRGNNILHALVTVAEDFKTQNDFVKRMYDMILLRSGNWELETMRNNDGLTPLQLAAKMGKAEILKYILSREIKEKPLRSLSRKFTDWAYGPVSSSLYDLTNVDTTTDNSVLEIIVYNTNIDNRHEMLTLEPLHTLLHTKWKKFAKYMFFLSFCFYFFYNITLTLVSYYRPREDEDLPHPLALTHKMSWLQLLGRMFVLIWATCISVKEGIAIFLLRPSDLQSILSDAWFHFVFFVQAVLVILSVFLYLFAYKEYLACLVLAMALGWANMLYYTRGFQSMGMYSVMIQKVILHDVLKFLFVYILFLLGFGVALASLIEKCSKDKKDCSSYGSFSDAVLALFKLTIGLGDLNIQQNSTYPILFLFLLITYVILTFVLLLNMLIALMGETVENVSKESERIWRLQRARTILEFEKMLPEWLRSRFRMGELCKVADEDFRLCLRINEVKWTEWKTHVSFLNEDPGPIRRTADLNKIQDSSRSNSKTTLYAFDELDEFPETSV
Procedure, shortened: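 Whole-cell clamp at 22–24°C of HEK293 cells transiently expressing mutant mouse TRPV3. Pipette: 140 mM CsCl, 1 EGTA, pH 7.2. Bath: nominally Ca2+-free. 30 µM 2-APB was perfused at pHe 7.4, then in pH 5.0 Mes-buffered solution. Ramps ran −100 to +100 mV over 200 ms every second from 0 mV holding. Current ratio pHe 5.0/7.4 was taken at ±100 mV.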

[1] = system: TRPV3 C-terminal double and triple mutants (E682Q, E689Q, D727N combinations); test: cell-based Ca2+ assay; parameters: species or system mouse; conditions: pH 7.4 vs pH 5.6
Procedure, shortened: (§1)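 Mouse TRPV3 (WT or mutant) was transfected into HEK293 cells in 96-well plates. Cells were loaded with 5 µM Fluo-4/AM, 0.02% Pluronic F-127 and 0.1% BSA in HEPES ECS (pH 7.4) at 37°C for 60 min, with 2 mM probenecid throughout. 2-APB was added once per well in ECS, or in Mes acidic solution giving final pH 5.6. AUC was normalized to the plate maximum, and EC50 at each pH came from a Hill fit.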

[2] = molecular target: T2, TRPV3 E682Q/E689Q/D727N (QQN) (Mus musculus, UniProt Q8K424, D727N/E682Q/E689Q); test: whole-cell voltage-clamp recording in transfected HEK293 cells; format: cell-based
T2 sequence (Q8K424 1-791 E682Q/E689Q/D727N): T1 sequence (Q8K424 1-791 E631A) with A631E, E682Q, E689Q, D727N

[3] = molecular target: T2, TRPV3 E682Q/E689Q/D727N (QQN); test: cell-based Ca2+ assay
Procedure, shortened: as §1

WT mouse TRPV3 [4] = molecular target: T3, WT mouse TRPV3 (Mus musculus, UniProt Q8K424); test: cell-based Ca2+ assay; conditions: pH 7.4 vs pH 5.6
T3 sequence (Q8K424 1-791): T1 sequence (Q8K424 1-791 E631A) with A631E
Procedure, shortened: as §1

WT mouse TRPV3 [5] = molecular target: T3, WT mouse TRPV3; test: whole-cell voltage-clamp recording in transfected HEK293 cells; format: cell-based; conditions: 300 µM carvacrol; for repeated stimulations needed to approach the maximal response: 30-s applications
Procedure, shortened: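 Sensitization by intracellular pH: 300 µM carvacrol was applied repeatedly in whole-cell mode to HEK293 cells expressing mouse TRPV3. External solution was pH 7.4, nominally Ca2+-free. pHi was set to 7.2, 6.5 or 6.0 by CsCl/EGTA pipette solutions. The stimulation reaching maximal response was noted. Temperature was 22–24°C.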

TRPV3 E689Q/D727N = molecular target: T4, TRPV3 E689Q/D727N (Mus musculus, UniProt Q8K424, D727N/E689Q); test: cell-based Ca2+ assay
T4 sequence (Q8K424 1-791 E689Q/D727N): T1 sequence (Q8K424 1-791 E631A) with A631E, E689Q, D727N
Procedure, shortened: (§2)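 Ca2+ plate assay with FlexStation in HEK293 cells transiently expressing mutant mouse TRPV3. Fluo-4/AM loading was 5 µM for 60 min at 37°C in pH 7.4 ECS with probenecid; cells were then washed. Agonist was delivered robotically at varied concentrations, each well dosed once. Read-out was ex 494/em 525 nm at 0.67 Hz. AUC was normalized to the plate maximum, and EC50 was obtained by Hill fitting.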

TRPV3 E682Q/D727N = molecular target: T5, TRPV3 E682Q/D727N (Mus musculus, UniProt Q8K424, D727N/E682Q); test: cell-based Ca2+ assay
T5 sequence (Q8K424 1-791 E682Q/D727N): T1 sequence (Q8K424 1-791 E631A) with A631E, E682Q, D727N
Procedure, shortened: as §2

5.0:7.4 pH ratio of 2-APB-evoked current (TRPV3 E631A; +100 mV) | 5.0:7.4 pH ratio of 2-APB-evoked current (TRPV3 E631A; −100 mV) | ratio for 2-APB EC50 values obtained at pH 7.4 and pH 5.6 [1] | delay in current development after the addition of 2-APB ([2]; 5 µM 2-APB, pHe 6.5, nominally Ca2+-free bath) [s] | ratio for 2-APB EC50 values obtained at pH 7.4 and pH 5.6 ([3]; pH 7.4 vs pH 5.6) | ratio for 2-APB EC50 values obtained at pH 7.4 and pH 5.6 (WT mouse TRPV3 [4]) | stimulation at which the highest level of response was reached ([2]; 300 µM carvacrol, 30-s applications, pHi 7.2, external pH 7.4) | EC50 [3] [µM] | repeated stimulations needed to approach the maximal response (WT mouse TRPV3 [5]; pHi 6.0, external pH 7.4) | repeated stimulations needed to approach the maximal response (WT mouse TRPV3 [5]; pHi 7.2, external pH 7.4) | EC50 (TRPV3 E689Q/D727N) [µM] | EC50 (TRPV3 E682Q/D727N) [µM] | SMILES | decrease of carvacrol-evoked TRPV3 current by pH 5.5 compared with pH 7.4 (WT mouse TRPV3 [5]; presensitized cells, +80 mV, nominally Ca2+-free bath) [%]
0.98 ± 0.09 | 1.02 ± 0.03 | < 4.6 | ~30 | 0.92 | ~15 | – | – | – | – | – | – | NCCOB(c1ccccc1)c1ccccc1 [2-APB, 2-aminoethoxydiphenyl borate] | –
– | – | – | – | – | – | first stimulation | 119 ± 7.6 | five | ~14 | 60.2 ± 3.2 | 197 ± 7.8 | Cc1ccc(C(C)C)cc1O [carvacrol] | ~50
